Values after ≈ are worked out from the molar mass of the structure shown. Active and inactive are the calls of the source. The rule behind the calls is not given here.
Assays:
Acinetobacter baumannii [1] = test: Antibacterial activity against Acinetobacter baumannii ATCC BAA-1605 assessed as fold reduction in meropenem MIC at 60 uM after 16 hrs by microdilution method; format: functional
In short: (§1)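 MIC of each compound alone was determined first. Antibiotic MICs (imipenem or meropenem for A. baumannii; ceftazidime or meropenem for P. aeruginosa) were then measured with compound at fixed sub-MIC concentrations. Fold reduction is MIC without compound divided by MIC with compound.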

Pseudomonas aeruginosa [2] = test: Antibacterial activity against Pseudomonas aeruginosa PA53 assessed as fold reduction in meropenem MIC at 60 uM after 16 hrs by microdilution method; format: functional; in short: as §1
Pseudomonas aeruginosa [3] = test: Antibacterial activity against Pseudomonas aeruginosa PA53 assessed as complete inhibition of bacterial growth after 16 hrs by microdilution method; format: functional; conditions: PA53, 16 h; in short: as §1
Acinetobacter baumannii [4] = test: Antibacterial activity against Acinetobacter baumannii ATCC BAA-1605 assessed as complete inhibition of bacterial growth after 16 hrs by microdilution method; format: functional; conditions: ATCC BAA-1605, 16 h; in short: as §1
Pseudomonas aeruginosa [5] = test: Antibacterial activity against Pseudomonas aeruginosa PA53 assessed as fold reduction in ceftazidime MIC at 60 uM after 16 hrs by microdilution method; format: functional; in short: as §1
Acinetobacter baumannii [6] = test: Antibacterial activity against Acinetobacter baumannii ATCC BAA-1605 assessed as fold reduction in imipenem MIC at 60 uM after 16 hrs by microdilution method; format: functional; in short: as §1
Pseudomonas aeruginosa [7] = test: Antibacterial activity against Pseudomonas aeruginosa PA53 assessed as fold reduction in meropenem MIC at 30 uM after 16 hrs by microdilution method; format: functional; in short: as §1
Acinetobacter baumannii [8] = test: Antibacterial activity against Acinetobacter baumannii ATCC BAA-1605 assessed as fold reduction in meropenem MIC at 15 uM after 16 hrs by microdilution method; format: functional; in short: as §1
Pseudomonas aeruginosa [9] = test: Antibacterial activity against Pseudomonas aeruginosa PA53 assessed as fold reduction in ceftazidime MIC at 30 uM after 16 hrs by microdilution method; format: functional; in short: as §1
Acinetobacter baumannii [10] = test: Antibacterial activity against Acinetobacter baumannii ATCC BAA-1605 assessed as fold reduction in imipenem MIC at 15 uM after 16 hrs by microdilution method; format: functional; in short: as §1
Pseudomonas aeruginosa [11] = test: Antibacterial activity against Pseudomonas aeruginosa PA53 assessed as fold reduction in ceftazidime MIC at 15 uM after 16 hrs by microdilution method; format: functional; in short: as §1
Pseudomonas aeruginosa [12] = test: Antibacterial activity against Pseudomonas aeruginosa PA53 assessed as fold reduction in meropenem MIC at 15 uM after 16 hrs by microdilution method; format: functional; in short: as §1
Acinetobacter baumannii [13] = test: Antibacterial activity against Acinetobacter baumannii ATCC BAA-1605 assessed as fold reduction in meropenem MIC at 7.5 uM after 16 hrs by microdilution method; format: functional; in short: as §1
Acinetobacter baumannii [14] = test: Antibacterial activity against Acinetobacter baumannii ATCC BAA-1605 assessed as fold reduction in imipenem MIC at 7.5 uM after 16 hrs by microdilution method; format: functional; in short: as §1
Pseudomonas aeruginosa [15] = test: Antibacterial activity against Pseudomonas aeruginosa PA53 assessed as reduction in CFU at 1 ug/ml after 6 hrs by time kill assay; format: functional
In short: (§2)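 Time-kill: cultures were grown at 37 °C with shaking with compound (15 μM for BAA-1605, 60 μM for PA53), meropenem (1–32 μg/mL for BAA-1605, 1–64 μg/mL for PA53), or both. Samples taken at 2, 4, 6, 8 and 24 h were serially diluted in CAMHB, plated on nutrient agar, incubated overnight at 37 °C, and colonies counted.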

Acinetobacter baumannii [16] = test: Antibacterial activity against Acinetobacter baumannii ATCC BAA-1605 assessed as reduction in CFU at 1 ug/ml after 6 hrs by time kill assay; format: functional; in short: as §2
Acinetobacter baumannii [17] = test: Antibacterial activity against Acinetobacter baumannii ATCC BAA-1605 assessed as reduction in CFU at 4 ug/ml after 6 hrs by time kill assay; format: functional; in short: as §2
Pseudomonas aeruginosa [18] = test: Antibacterial activity against Pseudomonas aeruginosa PA53 assessed as reduction in CFU at 4 ug/ml after 6 hrs by time kill assay; format: functional; in short: as §2
Acinetobacter baumannii [19] = test: Antibacterial activity against Acinetobacter baumannii ATCC BAA-1605 assessed as fold reduction in imipenem MIC at 30 uM after 16 hrs by microdilution method; format: functional; in short: as §1
Acinetobacter baumannii [20] = test: Antibacterial activity against Acinetobacter baumannii ATCC BAA-1605 assessed as fold reduction in meropenem MIC at 30 uM after 16 hrs by microdilution method; format: functional; in short: as §1
Pseudomonas aeruginosa [21] = test: Antibacterial activity against Pseudomonas aeruginosa PA53 assessed as reduction in CFU at 60 uM after 6 hrs by time kill assay; format: functional; in short: as §2
Acinetobacter baumannii [22] = test: Antibacterial activity against Acinetobacter baumannii ATCC BAA-1605 assessed as reduction in CFU at 60 uM after 6 hrs by time kill assay; format: functional, organism-based
Acinetobacter baumannii [23] = test: Antibacterial activity against Acinetobacter baumannii ATCC BAA-1605 assessed as reduction in meropenem MIC at 60 uM after 6 hrs by time kill assay; format: functional
Pseudomonas aeruginosa [24] = test: Antibacterial activity against Pseudomonas aeruginosa PA53 assessed as reduction in meropenem MIC at 60 uM after 6 hrs by time kill assay; format: functional, organism-based

Row | Structure (SMILES) | MIC (Pseudomonas aeruginosa [3]) [µM] | MIC (Acinetobacter baumannii [4]) | fold change (FC) (Acinetobacter baumannii [1]) | fold change (FC) (Pseudomonas aeruginosa [2]) | fold change (FC) (Pseudomonas aeruginosa [5]) | further results
1 | Cl.Nc1ncc(-c2ccc(NC(=O)c3cc(I)c(I)c(I)c3)cc2)[nH]1 | – | – | 2 | 1 | – | –
2 | C[C@@H](O)[C@H]1C(=O)N2C(C(=O)O)=C(SCCNC=N)C[C@H]12 [IMIPENEM ANHYDROUS] | – | 16 µg/mL | – | – | – | –
3 | Cl.Nc1nc(-c2ccc(NC(=O)c3ccc(C(F)(F)F)c(F)c3)cc2)c[nH]1 | 50 | 25 µM | – | – | – | fold change (FC) (Pseudomonas aeruginosa [11]): 8; fold change (FC) (Pseudomonas aeruginosa [12]): 4; fold change (FC) (Acinetobacter baumannii [13]): 4; fold change (FC) (Acinetobacter baumannii [14]): 2
4 | Cl.Nc1nc(-c2ccc(NC(=O)c3ccc(Cl)cc3)cc2)c[nH]1 | > 200 | > 200 µM | 8 | 2 | 1 | fold change (FC) (Acinetobacter baumannii [6]): 4
5 | Cl.Nc1nc(-c2ccc(NC(=O)c3c(F)c(F)c(F)c(F)c3F)cc2)c[nH]1 | > 200 | > 200 µM | 2 | 2 | 1 | fold change (FC) (Acinetobacter baumannii [6]): 1
6 | C[C@@H](O)[C@H]1C(=O)N2C(C(=O)O)=C(S[C@@H]3CN[C@H](C(=O)N(C)C)C3)[C@H](C)[C@H]12 [MEROPENEM] | – | 32 µg/mL | – | – | – | fold change (FC) (Pseudomonas aeruginosa [15]): 0.2; fold change (FC) (Acinetobacter baumannii [16]): <0.1; fold change (FC) (Acinetobacter baumannii [17]): <0.1; fold change (FC) (Pseudomonas aeruginosa [18]): 0.2
7 | Cl.Nc1nc(-c2ccc(NC(=O)c3c(Cl)cc(Cl)cc3Cl)cc2)c[nH]1 | 200 | 100 µM | – | 4 | 1 | fold change (FC) (Acinetobacter baumannii [19]): 1; fold change (FC) (Acinetobacter baumannii [20]): 4
8 | Cl.Nc1ncc(-c2ccc(NC(=O)c3ccc(Br)cc3F)cc2)[nH]1 | – | – | 2 | 1 | – | –
9 | Cl.Nc1ncc(-c2ccc(NC(=O)c3cc(Br)cc(Br)c3)cc2)[nH]1 | – | – | – | 1 | – | fold change (FC) (Acinetobacter baumannii [20]): 4
10 | Cl.Nc1ncc(-c2ccc(NC(=O)c3ccc(I)cc3)cc2)[nH]1 | – | – | 2 | 1 | – | –
11 | Cl.Nc1ncc(-c2ccc(NC(=O)c3cccc(Cl)c3Cl)cc2)[nH]1 | – | – | 2 | 1 | – | Activity (Pseudomonas aeruginosa [21]): inactive; Activity (Acinetobacter baumannii [22]): inactive; fold change (FC) (Acinetobacter baumannii [23]): 2; Activity (Pseudomonas aeruginosa [24]): inactive
12 | Cl.Nc1ncc(-c2ccc(NC(=O)c3cccc(I)c3)cc2)[nH]1 | – | – | 8 | 1 | – | –
13 | Cl.Nc1ncc(-c2ccc(NC(=O)c3ccc(Cl)c(Cl)c3)cc2)[nH]1 | – | – | – | – | – | fold change (FC) (Pseudomonas aeruginosa [7]): 1; fold change (FC) (Acinetobacter baumannii [20]): 64
14 | Cl.Nc1ncc(-c2ccc(NC(=O)c3ccc(F)c(Cl)c3)cc2)[nH]1 | – | – | – | – | – | fold change (FC) (Pseudomonas aeruginosa [12]): 1; fold change (FC) (Acinetobacter baumannii [20]): 4
15 | Cl.Nc1ncc(-c2ccc(NC(=O)c3ccc(Cl)cc3Cl)cc2)[nH]1 | – | – | 4 | 1 | – | –

Second part, led by results:

Row | MIC (Pseudomonas aeruginosa [3]) [µM] | MIC (Acinetobacter baumannii [4]) | Structure (SMILES) | fold change (FC) (Acinetobacter baumannii [1]) | fold change (FC) (Pseudomonas aeruginosa [2]) | fold change (FC) (Pseudomonas aeruginosa [5]) | further results
16 | 200 | > 200 µM | Cl.Nc1nc(-c2ccc(NC(=O)c3cccc(F)c3)cc2)c[nH]1 | 4 | 2 | 1 | fold change (FC) (Acinetobacter baumannii [6]): 2
17 | 100 | 50 µM | Cl.Nc1nc(-c2ccc(NC(=O)c3ccc(C(F)(F)F)cc3)cc2)c[nH]1 | – | – | – | fold change (FC) (Pseudomonas aeruginosa [7]): 8; fold change (FC) (Acinetobacter baumannii [8]): 4; fold change (FC) (Pseudomonas aeruginosa [9]): 8; fold change (FC) (Acinetobacter baumannii [10]): 4
18 | 100 (≈ 31.4 µg/mL) | 200 µM | Nc1ncc(-c2ccc(NC(=O)c3cc(F)cc(F)c3)cc2)[nH]1 | 16 | – | – | fold change (FC) (Pseudomonas aeruginosa [7]): 2; fold change (FC) (Acinetobacter baumannii [6]): 8; fold change (FC) (Pseudomonas aeruginosa [9]): 1
19 | 200 | > 200 µM | Cl.Nc1nc(-c2ccc(NC(=O)c3ccc(F)cc3)cc2)c[nH]1 | 4 | 2 | 1 | fold change (FC) (Acinetobacter baumannii [6]): 2
20 | – | 200 µM | CCCCCc1ccc(C(=O)Nc2ccc(-c3cnc(N)[nH]3)cc2)cc1 | – | – | – | –
21 | – | 200 µM | CCCCCCC(=O)Nc1ccc(-c2cnc(N)[nH]2)cc1 | – | – | – | –
22 | > 200 | > 200 µM | Cl.Nc1nc(-c2ccc(NC(=O)c3ccccc3F)cc2)c[nH]1 | 2 | 2 | 1 | fold change (FC) (Acinetobacter baumannii [6]): 1
23 | – | 100 µM | CCCCCC(=O)Nc1cccc(-c2c[nH]c(N)n2)c1 | – | – | – | –
24 | > 200 | > 200 µM | Cl.Nc1nc(-c2ccc(NC(=O)c3ccc(Br)cc3)cc2)c[nH]1 | 16 | 2 | 1 | fold change (FC) (Acinetobacter baumannii [6]): 8
25 | – | 100 µM | Nc1ncc(-c2ccc(NC(=O)/C=C/c3ccccc3)cc2)[nH]1 | – | – | – | –
26 | 200 | 100 µM | Cl.Nc1nc(-c2ccc(NC(=O)c3cc(F)c(F)c(F)c3)cc2)c[nH]1 | – | 2 | 1 | fold change (FC) (Acinetobacter baumannii [19]): 8; fold change (FC) (Acinetobacter baumannii [20]): 8
27 | > 200 | > 200 µM | Cl.Nc1nc(-c2ccc(NC(=O)c3cccc(Br)c3)cc2)c[nH]1 | 16 | 4 | 16 | fold change (FC) (Acinetobacter baumannii [6]): 8
28 | – | 100 µM | CCCCCCc1ccc(-c2c[nH]c(N)n2)cc1 | – | – | – | –
